# A selection: hits, their analogues and other compounds. The true share with any hit is near 2.1%.
# SUMO Mot1 rescue: SUMOylation pathway inhibition by Mot1-301 growth rescue; growth rescue, % at 18.8 µM; S. cerevisiae Mot1-301 growth rescue, ATP luminescence, 38.5C; percent above DMSO median, 100 means doubled; 320,000 tested, 1% active;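 active = every valid replicate shows activation above 250% relative to neutral control wells; inactive = the rest, any valid replicate at or below 250%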
# Statin myotox sup: suppressors of simvastatin-induced myotoxicity in C2C12 myotubes; ATP luminescence, 48 h; scaled: DMSO 0, geranylgeraniol control 100; rescue of ATP level, % at 7.49 µM; 330,000 tested, 0.78% active;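 active = mean ATP rescue above about 67%, or every replicate alone reaching that limit, limit read from the data, passing the limit was not always enough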;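 also: myotubes were challenged with 10 µM simvastatin during compound exposure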
# A3G deaminase: blocks human APOBEC3G single-stranded DNA deamination | Q9HC16 | recombinant A3G, ssDNA deamination FAM/TAMRA fluorescence | inhibition, % at 20 µM | 330,000 tested, 0.28% active;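 active = inhibition of at least 40% at 20 µM, with no more than 30% in the related APOBEC3A deaminase screen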
# A3A deaminase: blocks human APOBEC3A ssDNA deamination; recombinant A3A, FAM/TAMRA ssDNA deamination fluorescence; inhibition, % at 20 µM; 330,000 tested, 0.41% active; AID 493011;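 active = at least 40% inhibition at 20 µM here, with at most 30% in a related deaminase screen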
# Target sequence (P31941 whole entry, looked up): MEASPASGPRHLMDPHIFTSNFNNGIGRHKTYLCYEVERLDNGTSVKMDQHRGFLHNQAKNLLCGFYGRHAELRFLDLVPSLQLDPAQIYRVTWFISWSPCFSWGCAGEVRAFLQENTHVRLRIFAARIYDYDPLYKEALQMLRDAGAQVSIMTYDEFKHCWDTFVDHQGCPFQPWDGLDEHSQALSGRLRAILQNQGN
# ARFGAP1 inhibitor: rat ARFGAP1 inhibition | inhibition, % at 16.5 µM | Arfgap1-stimulated ARF1 GTP hydrolysis, GDP FP detection | 360,000 tested, 0.26% active | Q62848;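 active = inhibition above a per-plate limit, mean inhibition of low control wells plus 3 SD, cut at about 25% in these data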
# Target sequence (Q62848 1-136 limits assumed): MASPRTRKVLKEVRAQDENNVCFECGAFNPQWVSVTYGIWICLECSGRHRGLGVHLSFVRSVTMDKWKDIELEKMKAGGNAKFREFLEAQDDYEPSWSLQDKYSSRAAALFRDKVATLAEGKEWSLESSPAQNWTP
#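 Material: rat Arfgap1 catalytic domain, aa 1-136; also added: human ARF1(Δ1-17)-GTP substrate; compound dosing: one concentration, 16.5 µM, DMSO 1.26%; incubation: GTP hydrolysis reaction 2 h at 25 °C; measured by: Tracer-displacement fluorescence polarization with EDTA stop, 620/688 nm; evaluation: % inhibition from polarization; repeats: one replicate per compound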
# ASAP1 GAP inh: blocks human ASAP1-stimulated Arf1 GTP hydrolysis; Q9ULH1; GDP FP detection; inhibition, % at 16.5 µM; 360,000 tested, 0.19% active; AID 624377; in the data active = inhibition above about 25%
# A number is an active result; 0 = inactive; ? = inconclusive; - = not tested or not shown.
SMILES,SUMO Mot1 rescue,Statin myotox sup,A3G deaminase,A3A deaminase,ARFGAP1 inhibitor,ASAP1 GAP inh
COc1ccc(S(=O)(=O)Nc2ccc3c(c2)C(=O)N([C@@H](C)CO)C[C@@H](C)[C@H](CN(C)S(=O)(=O)c2cccs2)OCCCC[C@H](C)O3)cc1,-,0,-,-,-,-
CCC1(CC)C(=O)NC(=O)NC1=Nc1cccc(OC)c1,0,117.0,0,0,0,0
CCOC(=O)c1nn(-c2ccc(C)cc2)c(C)c1C(C)=O,0,0,0,0,0,0
Cn1c(SCc2nc(-c3ccc(Cl)cc3)no2)nnc1-c1cccs1,0,84,0,0,0,0
COc1ccc(NC(=O)Nc2ccc3c(c2)[C@@H]2C[C@@H](CC(=O)N(C)C)O[C@@H](CO)[C@@H]2O3)cc1,-,0,-,-,-,-
O=[N+]([O-])c1ccc(Oc2ncccn2)cc1,0,-,0,0,0,0
COc1cccc(S(=O)(=O)N[C@@H]2CC[C@H](CCNC(=O)Nc3cc(F)ccc3F)O[C@H]2CO)c1,-,0,-,-,-,-
N#CCc1ccc(Oc2ncccn2)cc1,356,0,0,0,0,0
CNC(=O)Cn1ncc2c(C)n(Cc3ccc(C)cc3)c(C)c2c1=O,0,120,0,0,0,0
O=[N+]([O-])c1ccc(N2CCCCC2)s1,0,124.5,0,0,0,0
C[C@@H]1CCCCO[C@H](CN(C)S(=O)(=O)c2cccs2)[C@@H](C)CN([C@H](C)CO)C(=O)c2cc(NS(C)(=O)=O)ccc2O1,-,0,-,-,-,-
C[C@@H]1CN([C@@H](C)CO)C(=O)Cc2cc(NC(=O)Nc3cccc4ccccc34)ccc2O[C@H]1CN(C)Cc1ccncc1,-,0,-,-,-,-
O=C(Nc1ccccc1C(=O)OCC(=O)N1CCc2ccccc2C1)c1ccco1,356.0,0,0,0,0,0
Cc1cccc(NC(=O)c2ccc(OC3CSC3)cc2)c1,0,105.2,0,0,0,0
C[C@@H]1CN([C@@H](C)CO)C(=O)Cc2cc(NC(=O)C3CC3)ccc2O[C@H]1CN(C)Cc1ccc(Oc2ccccc2)cc1,-,74,-,-,-,-
CC(C)NC(=O)N(C)C[C@@H]1Oc2cc(C#CCN(C)C)ccc2S(=O)(=O)N([C@@H](C)CO)C[C@H]1C,-,0,-,-,-,-
COc1ccc(/C(O)=C2/C(=O)C(=O)N(CCN(C)C)C2c2ccccn2)cc1OC (stereo not given),0,118,0,0,0,0
CN(C)CCNC(=O)c1ccc2c(c1)NC(=O)c1ccccc1S2,336,0,0,0,0,0
Cc1ccc(NC(=S)c2ccncc2)cc1,0,0,0,0,0,0
C[C@@H]1CN([C@H](C)CO)C(=O)c2cc(-c3ccncc3)cnc2O[C@H]1CN(C)C(=O)c1ccncc1,-,0,-,-,-,-
Cc1ccccc1-c1ccc([C@H]2[C@@H](CO)N3CCCCN(C(=O)NC4CCCC4)C[C@H]23)cc1,-,0,-,-,-,-
Cc1cc(N2CCN(C)CC2)nc2ccc(NC(=S)N3CCN(c4ccc(Cl)cc4)CC3)cc12,539,0,0,0,0,0
CCOC(=O)c1[nH]c(C)c(C(=O)NC2CCCCC2)c1C,0,0,0,0,0,0
COc1ccc(Cc2nc(C(=O)Nc3ccc(OC)cc3)cs2)cc1,0,122.4,0,0,0,0
CCCCOc1ccc(N2CC(C(=O)NCCc3ccc(OC)c(OC)c3)CC2=O)cc1 (stereo not given),909,-,0,0,0,0
SMILES,SUMO Mot1 rescue,Statin myotox sup,A3G deaminase,A3A deaminase,ARFGAP1 inhibitor,ASAP1 GAP inh
O=[N+]([O-])c1ccc(/C=N/Nc2ccc3ccccc3c2)o1,0,-,0,0,0,25.0
C=CCOc1ccc(/C(CC)=N/O)cc1OC,0,117,0,0,0,0
C[C@H](CO)N1C[C@H](C)[C@H](CN(C)Cc2ccc(C(=O)O)cc2)Oc2ccc(NC(=O)Nc3ccc(F)cc3)cc2C1=O,-,0,-,-,-,-
CCC(=O)Nc1ccc2c(c1)OC[C@@H](C)N(Cc1ccncc1)C[C@@H](C)[C@H](OC)CN(C)C2=O,-,0,-,-,-,-
CCCCNC(=O)C1CCN(Cc2ccccn2)CC1,303,0,0,0,0,0
CCn1c(CN2c3ccccc3Sc3ccccc32)n[nH]c1=S,0,86.0,0,0,0,0
O=C(c1cc(-c2ccccc2)nc2ccccc12)N1CCOCC1,0,0,0,0,0,0
CCCCCC(=O)N1CC2(CC(c3cccc(NC(=O)[C@@H]4CCC(=O)N4)c3)=NO2)C[C@@H]1C(N)=O (stereo not given in full),0,0,0,0,0,0
Cc1ccccc1S(=O)(=O)N1CC[C@H]2[C@H](CO)Nc3ccc(-c4cccc(C#N)c4)cc3[C@H]21,-,0,-,-,-,-
Cn1c(C(=O)O)c(CC(=O)N2CCC(Cc3ccccc3)CC2)c2ccccc21,893,-,0,0,0,0
C[C@H](CO)N1C[C@H](C)[C@@H](CN(C)Cc2ccc(Oc3ccccc3)cc2)Oc2ccc(NC(=O)Cc3cn(C)c4ccccc34)cc2CC1=O,-,114,-,-,-,-
O=C(NNC(=O)c1ccncc1)Nc1cccc([N+](=O)[O-])c1,430.3,-,0,0,0,0
N#Cc1ccc(-c2ccc3c(c2)[C@H]2[C@H](CCN2Cc2cncnc2)[C@H](CO)N3)cc1,-,0,-,-,-,-
C[C@@H]1CN([C@H](C)CO)C(=O)c2cc(NC(=O)Cc3cn(C)c4ccccc34)ccc2O[C@@H]1CN(C)C,-,0,-,-,-,-
CC(C)NC(=O)Nc1ccc2c(c1)CC(=O)N([C@H](C)CO)C[C@@H](C)[C@@H](CN(C)Cc1ccc(C(F)(F)F)cc1)O2,-,0,-,-,-,-
Clc1ccc(N2COC3c4cccc5cccc(c45)C32)cc1 (stereo not given),0,0,0,0,0,0
O=C(C1=C(O)C(=O)N(CCCN2CCOCC2)C1c1ccccn1)c1cc2ccccc2o1 (stereo not given),0,72.8,0,0,0,0
COc1ccccc1NC(=O)N[C@@H]1C=C[C@@H](CC(=O)N2CCC(Cc3ccccc3)CC2)O[C@H]1CO,-,0,-,-,-,-
O=C(Nc1cc(Cl)ccc1Cl)c1noc2c1CCCC2,0,0,0,0,0,0
O=C(C[C@@H]1C=C[C@@H](NC(=O)c2ccc(F)cc2)[C@@H](CO)O1)NCCc1ccncc1,-,0,-,-,-,-
COc1ccc(C2NC(=O)NC(c3ccccc3)=C2c2nc3ccccc3s2)cc1 (stereo not given),0,?,0,0,0,0
COCC(=O)N[C@H]1C=C[C@@H](CC(=O)NCc2ccc(Cl)cc2)O[C@H]1CO,-,0,-,-,-,-
CCOC(=O)C(=CNCC(=O)OC)C(=O)OCC,0,107,0,0,0,0
C[C@@H]1CN([C@H](C)CO)C(=O)Cc2cc(NS(=O)(=O)c3ccc(Cl)cc3)ccc2O[C@H]1CN(C)CC1CCCCC1,-,123.6,-,-,-,-
O=C(Nc1ccccc1)[C@H]1[C@H](CO)[C@H]2Cn3c(cccc3=O)[C@H]2N1C(=O)C1CCC1,-,0,-,-,-,-
C/C(=N\Nc1ccc(F)cc1F)c1ccc(N2CCOCC2)cc1,279.3,-,0,0,0,0
C[C@@H]1CN([C@H](C)CO)C(=O)Cc2cc(NC(=O)C3CCCCC3)ccc2O[C@H]1CN(C)Cc1ccc(-c2ccccc2)cc1,-,99,-,-,-,-

# High-throughput results as filed in PubChem.
